Results published in ChEMBL document CHEMBL3244252, “Adriamycin analogues. 3. Synthesis of N-alkylated anthracyclines with enhanced efficacy and reduced cardiotoxicity” (J Med Chem, 1979).

Experiments:
[1] = test system: P388; assay: Antitumor activity against mouse P388 cells allografted in CDF/BDF mouse assessed as survival time at 6.25 mg/kg, ip administered as qd for 1 to 9 days relative to control; type: functional; conditions: route intraperitoneal
[2] = test system: L1210; assay: Selectivity ratio of ED50 for inhibition of DNA synthesis in mouse L1210 cells to ED50 for inhibition of RNA synthesis in mouse L1210 cells; type: functional
In short: (§1)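 L1210 leukemia cells. Drugs were first dissolved in Me2SO to a final 1% Me2SO in the assay medium. Inhibition of DNA and RNA synthesis was measured separately and reported as ED50 (50% inhibitory dose, μM). Selectivity is the ratio of the DNA ED50 to the RNA ED50.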

[3] = test system: L1210; assay: Inhibition of DNA synthesis in mouse L1210 cells; type: functional; conditions: read-out: ED50 (the source's name); in short: as §1
[4] = test system: Calf thymus DNA; assay: Binding affinity to calf thymus DNA assessed as change in melting temperature; type: nucleic-acid assay; conditions: Bos taurus
In short: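 Drug first dissolved in Me2SO to a final 5% Me2SO in the assay medium. DNA binding is read as the shift in DNA melting temperature (ΔTm). ΔTm below 1 is taken as insignificant binding.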

[5] = test system: L1210; assay: Inhibition of RNA synthesis in mouse L1210 cells; type: functional; conditions: read-out: ED50 (the source's name); in short: as §1
[6] = organism: Rattus norvegicus; assay: Cardiotoxicity in rat assessed as minimum cumulative cardiotoxic dose by Zbinden test; type: toxicity, organism-based; conditions: in vivo
In short: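 Zbinden cardiotoxicity assay in rats. Drug was given cumulatively, with ECG monitoring. Value is the minimum total dose (mg/kg) that causes significant ECG alterations.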

[7] = test system: Salmonella typhimurium; assay: Mutagenicity in Salmonella typhimurium TA98 assessed as number of revertants by Ames test in presence of microsomal activation; type: toxicity, organism-based; conditions: salmonella enterica subsp. enterica serovar typhimurium
In short: (§2)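 Ames plate test using Salmonella typhimurium tester strain TA98. Compounds were tested over dose ranges of 0-20 to 0-100 µg/plate, depending on the compound, and the toxicity level per plate was noted. Mutagenicity is expressed as revertants produced per nmol of compound.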

[8] = test system: Salmonella typhimurium; assay: Mutagenicity in Salmonella typhimurium TA98 assessed as number of revertants by Ames test in absence of microsomal activation; type: toxicity, organism-based; conditions: salmonella enterica subsp. enterica serovar typhimurium; in short: as §2
[9] = test system: Salmonella typhimurium; assay: Toxicity in Salmonella typhimurium TA98 assessed as concentration required to cause mortality per plate; type: organism-based; conditions: salmonella enterica subsp. enterica serovar typhimurium
In short: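 Ames plate test with Salmonella typhimurium tester strain TA98. Compounds were tested over ranges from 0–20 up to 0–100 µg/plate, depending on compound. The toxicity level is reported in µg/plate.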

[10] = test system: P388; assay: Antitumor activity against mouse P388 cells allografted in CDF/BDF mouse assessed as survival time at 25 mg/kg, ip administered as qd for 1 to 9 days relative to control; type: functional; conditions: route intraperitoneal
[11] = test system: P388; assay: Antitumor activity against mouse P388 cells allografted in CDF/BDF mouse assessed as survival time at 37.5 mg/kg, ip administered as qd on day 5, 9, 13; type: functional; conditions: route intraperitoneal
[12] = Aqueous solubility of the compound; type: physicochemical; conditions: water
[13] = Aqueous solubility of the compound using 10% propylene glycol vehicle; type: physicochemical; conditions: 10% propylene glycol in water
[14] = test system: P388; assay: Antitumor activity against ip dosed mouse P388 cells allografted in CDF/BDF mouse assessed as survival time administered as qd for 1 to 9 days relative to control; type: functional
[15] = test system: P388; assay: Antitumor activity against mouse P388 cells allografted in CDF/BDF mouse assessed as survival time at 4 mg/kg, ip administered as qd for 1 to 9 days relative to control; type: functional; conditions: route intraperitoneal
[16] = test system: P388; assay: Antitumor activity against mouse P388 cells allografted in CDF/BDF mouse assessed as survival time at 18 mg/kg, ip administered as qd on day 5, 9, 13; type: functional; conditions: route intraperitoneal
[17] = test system: P388; assay: Antitumor activity against mouse P388 cells allografted in CDF/BDF mouse assessed as survival time at 1.56 mg/kg, ip administered as qd for 1 to 9 days relative to control; type: functional; conditions: route intraperitoneal
[18] = test system: P388; assay: Antitumor activity against mouse P388 cells allografted in CDF/BDF mouse assessed as survival time at 12.5 mg/kg, ip administered as qd for 1 to 9 days relative to control; type: functional; conditions: route intraperitoneal

SMILES | T/C [1] | Ratio ED50 [2] | EC50 [3] | ΔTm [4] | EC50 [5] | MTC [6] | Activity [7] | Activity [8] | Activity [9] | T/C [10] | T/C [11] | solubility [12] | solubility [13] | T/C [14] | T/C [15] | T/C [16] | T/C [17] | T/C [18]
COc1cccc2c1C(=O)c1c(O)c3c(c(O)c1C2=O)C[C@@](O)(C(=O)CO)C[C@@H]3O[C@H]1C[C@H](N(Cc2ccccc2)Cc2ccccc2)[C@H](O)[C@H](C)O1.Cl | 175% | 22.8 | 110000 nM | 0 °C | 4800 nM | – | – | – | – | – | – | – | – | – | – | – | – | –
COc1cccc2c1C(=O)c1c(O)c3c(c(O)c1C2=O)C[C@@](O)(C(C)=O)C[C@@H]3O[C@H]1C[C@H](N(C)C)[C@H](O)[C@H](C)O1.Cl | – | 10.4 | 670 nM | – | 64 nM | 11 mg/kg | 0 nmol⁻¹ | Non-toxic | 20 µg | – | – | – | – | – | – | – | – | –
COc1cccc2c1C(=O)c1c(O)c3c(c(O)c1C2=O)C[C@@](O)(C(C)=O)C[C@@H]3O[C@H]1C[C@H](N(Cc2ccccc2)Cc2ccccc2)[C@H](O)[C@H](C)O1.Cl | – | >10 | > 100000 nM | 1.35 °C | 10000 nM | 125 mg/kg | 0.5 nmol⁻¹ | Non-toxic | – | 259% | 209% | 200 µg/mL | > 36000 µg/mL | – | – | – | – | –
CCCCCCCCCCN[C@H]1C[C@H](O[C@H]2C[C@](O)(C(C)=O)Cc3c(O)c4c(c(O)c32)C(=O)c2c(OC)cccc2C4=O)O[C@@H](C)[C@H]1O.Cl | – | 1.3 | 3300 nM | 7 °C | 2600 nM | – | – | – | – | – | – | – | – | <125% | – | – | – | –
COc1cccc2c1C(=O)c1c(O)c3c(c(O)c1C2=O)C[C@@](O)(C(=O)CO)C[C@@H]3O[C@H]1C[C@H](N(C)C)[C@H](O)[C@H](C)O1.Cl | – | 5.2 | 620 nM | 17.5 °C | 120 nM | 6 mg/kg | 1 nmol⁻¹ | Non-toxic | 20 µg | – | – | – | – | – | – | – | – | –
CCN(CC)[C@H]1C[C@H](O[C@H]2C[C@](O)(C(C)=O)Cc3c(O)c4c(c(O)c32)C(=O)c2c(OC)cccc2C4=O)O[C@@H](C)[C@H]1O.Cl | – | 5.2 | 670 nM | 13.6 °C | 130 nM | – | – | – | – | – | – | – | – | – | 178% | – | – | –
COc1cccc2c1C(=O)c1c(O)c3c(c(O)c1C2=O)C[C@@](O)(C(O)CO)C[C@@H]3O[C@H]1C[C@H](N2CCCCC2)[C@H](O)[C@H](C)O1.Cl (some centres not stated) | – | 7.2 | 720 nM | 12.5 °C | 100 nM | – | – | – | – | – | – | – | – | – | – | 143% | 157% | –
COc1cccc2c1C(=O)c1c(O)c3c(c(O)c1C2=O)C[C@@](O)(C(C)O)C[C@@H]3O[C@H]1C[C@H](NCc2ccccc2)[C@H](O)[C@H](C)O1.Cl (some centres not stated) | 221% | 5.3 | 1700 nM | 6.25 °C | 320 nM | – | – | – | – | – | – | – | – | – | – | – | – | –
COc1cccc2c1C(=O)c1c(O)c3c(c(O)c1C2=O)C[C@@](O)(C(C)=O)C[C@@H]3O[C@H]1C[C@H](NC(C)C)[C@H](O)[C@H](C)O1.Cl | – | 3.4 | 1100 nM | 10.6 °C | 320 nM | – | – | – | – | – | – | – | – | – | – | – | – | 199%
